# Data from ChEMBL document CHEMBL4665627 (Eur J Med Chem, 2019).
# Legend:
# Type in all cases: functional
# Candida tropicalis = test: Antifungal activity against Candida tropicalis assessed as inhibition of fungal growth after 24 hrs by CLSI protocol based two fold serial dilution method
# Method in brief: (§1)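 Two-fold serial broth dilution in 96-well plates following CLSI; MIC (mM) taken as the lowest concentration giving complete growth inhibition; MIC values from three independent experiments.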
# Klebsiella pneumoniae = test: Antibacterial activity against Klebsiella pneumoniae assessed as inhibition of bacterial growth after 24 hrs by CLSI protocol based two fold serial dilution method; method in brief: as §1
# Enterococcus faecalis = test: Antibacterial activity against Enterococcus faecalis assessed as inhibition of bacterial growth after 24 hrs by CLSI protocol based two fold serial dilution method; method in brief: as §1
# Candida albicans [1] = test: Antifungal activity against Candida albicans ATCC 90023 assessed as inhibition of fungal growth after 24 hrs by CLSI protocol based two fold serial dilution method; method in brief: as §1
# Escherichia coli [2] = test: Antibacterial activity against Escherichia coli ATCC 25922 assessed as inhibition of bacterial growth after 24 hrs by CLSI protocol based two fold serial dilution method; method in brief: as §1
# Staphylococcus aureus [3] = test: Antibacterial activity against Staphylococcus aureus ATCC 25923 assessed as inhibition of bacterial growth after 24 hrs by CLSI protocol based two fold serial dilution method; method in brief: as §1
# Staphylococcus aureus [4] = test: Antibacterial activity against Staphylococcus aureus ATCC 29213 assessed as inhibition of bacterial growth after 24 hrs by CLSI protocol based two fold serial dilution method
# Acinetobacter baumannii = test: Antibacterial activity against Acinetobacter baumannii assessed as inhibition of bacterial growth after 24 hrs by CLSI protocol based two fold serial dilution method; method in brief: as §1
# Candida parapsilosis = test: Antifungal activity against Candida parapsilosis ATCC 22019 assessed as inhibition of fungal growth after 24 hrs by CLSI protocol based two fold serial dilution method; conditions: Lodderomyces parapsilosis; method in brief: as §1
# Pseudomonas aeruginosa [5] = test: Antibacterial activity against Pseudomonas aeruginosa ATCC 27853 assessed as inhibition of bacterial growth after 24 hrs by CLSI protocol based two fold serial dilution method; method in brief: as §1
# Aspergillus fumigatus = test: Antifungal activity against Aspergillus fumigatus assessed as inhibition of fungal growth after 24 hrs by CLSI protocol based two fold serial dilution method; method in brief: as §1
# Staphylococcus aureus [6] = test: Antibacterial activity against methicillin-resistant Staphylococcus aureus N315 assessed as inhibition of bacterial growth after 24 hrs by CLSI protocol based two fold serial dilution method
# Staphylococcus aureus [7] = test: Antibacterial activity against Staphylococcus aureus assessed as inhibition of bacterial growth after 24 hrs by CLSI protocol based two fold serial dilution method; method in brief: as §1
# Candida albicans [8] = test: Antifungal activity against Candida albicans assessed as inhibition of fungal growth after 24 hrs by CLSI protocol based two fold serial dilution method; method in brief: as §1
# Pseudomonas aeruginosa [9] = test: Antibacterial activity against Pseudomonas aeruginosa assessed as inhibition of bacterial growth after 24 hrs by CLSI protocol based two fold serial dilution method; method in brief: as §1
# Escherichia coli [10] = test: Antibacterial activity against Escherichia coli assessed as inhibition of bacterial growth after 24 hrs by CLSI protocol based two fold serial dilution method; method in brief: as §1
SMILES,MIC (Candida tropicalis),MIC (Klebsiella pneumoniae),MIC (Enterococcus faecalis),MIC (Candida albicans [1]),MIC (Escherichia coli [2]),MIC (Staphylococcus aureus [3]),MIC (Staphylococcus aureus [4]),MIC (Acinetobacter baumannii),MIC (Candida parapsilosis),MIC (Pseudomonas aeruginosa [5]),MIC (Aspergillus fumigatus),MIC (Staphylococcus aureus [6]),MIC (Staphylococcus aureus [7]),MIC (Candida albicans [8]),MIC (Pseudomonas aeruginosa [9]),MIC (Escherichia coli [10])
CCn1cc(-c2csc(N)n2)c(=O)c2cc(F)c(N3CCN(Cc4ccc(F)cc4)CC3)cc21,133 µM,266 µM,67 µM,17 µM,33 µM,133 µM,532 µM,266 µM,67 µM,67 µM,266 µM,67 µM,133 µM,133 µM,1060 µM,67 µM
OC(Cn1cncn1)(Cn1cncn1)c1ccc(F)cc1F [FLUCONAZOLE],26 µM,–,–,7 µM,–,–,–,–,13 µM,–,836 µM,–,–,13 µM,–,–
CCCCCCCCN1CCN(c2cc3c(cc2F)c(=O)c(-c2csc(N)n2)cn3CC)CC1,264 µM,264 µM,528 µM,1060 µM,1060 µM,264 µM,528 µM,528 µM,264 µM,264 µM,16 µM,528 µM,264 µM,1060 µM,264 µM,264 µM
CCOC(=O)CN1CCN(c2cc3c(=O)c(-c4csc(N)n4)cn(CC)c3cc2Cl)CC1,135 µM,67 µM,539 µM,67 µM,1080 µM,135 µM,539 µM,135 µM,135 µM,269 µM,539 µM,67 µM,135 µM,269 µM,269 µM,269 µM
CCn1cc(-c2csc(N)n2)c(=O)c2cc(F)c(N3CCN(CC(=O)N(CCO)CCO)CC3)cc21,62 µM,62 µM,15 µM,8 µM,15 µM,8 µM,62 µM,62 µM,31 µM,62 µM,15 µM,62 µM,124 µM,62 µM,62 µM,62 µM
CCn1cc(-c2csc(N)n2)c(=O)c2cc(F)c(N3CCN(CC(C)O)CC3)cc21 (stereo not drawn),297 µM,9 µM,297 µM,148 µM,37 µM,148 µM,148 µM,19 µM,148 µM,5 µM,37 µM,148 µM,37 µM,148 µM,148 µM,594 µM
CCCCCCCCCCCCN1CCN(c2cc3c(cc2F)c(=O)c(-c2csc(N)n2)cn3CC)CC1,236 µM,946 µM,946 µM,946 µM,946 µM,946 µM,946 µM,473 µM,473 µM,473 µM,473 µM,946 µM,473 µM,473 µM,473 µM,473 µM
CCn1cc(-c2csc(N)n2)c(=O)c2cc(F)c(N3CCN(CC(=O)N(C)C)CC3)cc21,70 µM,35 µM,140 µM,140 µM,70 µM,17 µM,70 µM,140 µM,279 µM,70 µM,70 µM,70 µM,35 µM,70 µM,279 µM,140 µM
CCOC(=O)CN1CCN(c2cc3c(cc2F)c(=O)c(-c2csc(N)n2)cn3CC)CC1,139 µM,139 µM,279 µM,70 µM,558 µM,17 µM,139 µM,35 µM,279 µM,70 µM,558 µM,139 µM,70 µM,70 µM,139 µM,279 µM
